The values that follow come from ChEMBL document CHEMBL1126160, “Synthesis and structure-activity relationships of 7-diazabicycloalkylquinolones, including danofloxacin, a new quinolone antibacterial agent for veterinary medicine” (J Med Chem, 1992).

Values after ≈ are worked out from the molar mass of the structure shown. Some results are limits rather than exact numbers.

Format in all cases: functional
The subject of experiment [1] is Actinobacillus pleuropneumoniae. Kind of experiment: In vitro antibacterial activity against anaerobically grown Actinobacillus pleuropneumoniae ([…]). The procedure, abridged:
(§1)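 Agar dilution MICs. Anaerobic strains were tested on tryptose agar with 5% bovine blood and incubated 48 h at 39 °C in an anaerobe chamber under N2/CO2/H2 (80:10:10).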

Experiment [2] relates to Trueperella pyogenes. Put plainly: In vitro antibacterial activity against anaerobically grown Actinomyces pyogenes (14D002). The procedure, abridged:
as §1

Experiment [3] has as its system Phocaeicola vulgatus. Put plainly: In vitro antibacterial activity against anaerobically grown Bacteroides vulgatus (78D029). The procedure, abridged:
as §1

Experiment [4] has as its system Bordetella bronchiseptica. Kind of experiment: In vitro antibacterial activity against aerobically grown Bordetella bronchiseptica (73A009). The procedure, abridged:
(§2)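 Agar dilution MICs. Aerobic strains were tested on brain heart infusion agar and incubated aerobically at 37 °C for 18–20 h.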

Experiment [5] concerns Escherichia coli. Put plainly: In vitro antibacterial activity against aerobically grown Escherichia coli (51A538). The procedure, abridged: as §2
Experiment [6] deals with Escherichia coli. Kind of experiment: Escherichia coli DNA cleavage endpoint value which is the minimum amount required (in micro g/mL) to induce detectable cleavage of supercoiled pBR322 substrate to linear form (gyrase). Particulars: read-out: MIC. The procedure, abridged: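 DNA gyrase A and B subunits were purified from E. coli overproducers. About 2 units of holoenzyme were incubated with pBR322 in Tris-HCl pH 7.5 containing MgCl2, spermidine, DTT, 0.2 mM ATP, BSA and tRNA. Drug was added as 2-fold serial dilutions, and reactions ran for 60 min at 25 °C. Reactions were stopped with SDS and proteinase K, then run on agarose and stained with ethidium. The endpoint was the lowest concentration giving detectable linear DNA.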

Experiment [7] can be described thus: In vitro antibacterial activity against Aerobically grown Pasteurella haemolytica (59B018). The note with it: Mannheimia haemolytica. The procedure, abridged:
as §2

The test system of experiment [8] is Pasteurella multocida. Put plainly: In vitro antibacterial activity against aerobically grown Pasteurella multocida (59A006). The procedure, abridged: as §2
The subject of experiment [9] is Salmonella enterica. Kind of experiment: In vitro antibacterial activity against aerobically grown Salmonella choleraesuis (58B015).
For experiment [10], the system named is Staphylococcus aureus. Kind of experiment: In vitro antibacterial activity against aerobically grown Staphylococcus aureus (54B004). The procedure, abridged:
as §2

A short description of experiment [11]: In vitro evaluation for antibacterial activity against anaerobically grown Treponema hyodysenteriae (94A007). Particulars: Brachyspira hyodysenteriae.
Experiment [12] relates to Clostridium perfringens. Kind of experiment: microbe, parasite or virus in culture.

For the molecule `CN1[C@@H]2CCC[C@H]1CN(c1cc3c(cc1F)c(=O)c(C(=O)O)cn3C1CC1)C2.Cl`, the MIC in [1] was 0.1 µg/mL; in experiment [2], 3.13 µg/mL; in experiment [3], 1.56 µg/mL; in experiment [4], 1.56 µg/mL; in [5], 0.39 µg/mL; in [7], 0.2 µg/mL. For the same molecule, the MIC is 0.05 µg/mL in experiment [8]; 0.39 µg/mL in [9]; 0.2 µg/mL in experiment [10]; more than 3.13 µg/mL in experiment [11]; 0.39 µg/mL in [12]. For the same molecule, the minimum concentration inducing gyrase-mediated DNA cleavage in experiment [6] came to 1.56 µg/mL.
In the case of `CN1[C@@H]2CC[C@H]1CN(c1cc3c(cc1F)c(=O)c(C(=O)O)cn3CCF)C2.Cl.O`, the MIC came to 0.1 µg/mL in [1]; 6.25 µg/mL in [3]; 3.13 µg/mL in experiment [4]; 0.2 µg/mL in experiment [5]; 0.2 µg/mL in experiment [7]; 0.2 µg/mL in [8]. In addition, the MIC amounted to 0.39 µg/mL in experiment [9], 0.2 µg/mL in experiment [10], 3.13 µg/mL in experiment [11] and 0.39 µg/mL in [12]. In experiment [6], the minimum concentration inducing gyrase-mediated DNA cleavage amounted to 3.12 µg/mL.
For `CN1[C@@H]2CC[C@H]1CN(c1cc3c(cc1F)c(=O)c(C(=O)O)cn3-c1ccc(F)cc1)C2.Cl.O`, the MIC in [1] was 0.78 µg/mL; in [2], more than 3.13 µg/mL; in [3], 0.78 µg/mL; in experiment [4], more than 1.56 µg/mL; in experiment [5] it was 1.56 µg/mL; in [7], 0.78 µg/mL. Further, the MIC is 0.2 µg/mL in [8]; more than 1.56 µg/mL in experiment [9]; 0.78 µg/mL in [10]; 1.56 µg/mL in experiment [11]; 3.13 µg/mL in [12].
Take `CN1C[C@@H]2C[C@H]1CN2c1c(F)cc2c(=O)c(C(=O)O)cn(C3CC3)c2c1F`: the MIC was less than 0.05 µg/mL in experiment [1]; 0.78 µg/mL (≈ 2.08 µM) in experiment [2]; 3.12 µg/mL (≈ 8.31 µM) in experiment [3]; 0.39 µg/mL (≈ 1.04 µM) in [4]; less than 0.05 µg/mL in experiment [5]; less than 0.05 µg/mL in experiment [7]. In addition, the MIC was less than 0.05 µg/mL in experiment [8], 0.1 µg/mL (≈ 0.266 µM) in experiment [10], 1.56 µg/mL (≈ 4.16 µM) in experiment [11] and 3.12 µg/mL (≈ 8.31 µM) in experiment [12]. Moreover, the minimum concentration inducing gyrase-mediated DNA cleavage in [6] came out at 0.39 µg/mL.
As for `CN1C2CC[C@@H]1CCN(c1cc3c(cc1F)c(=O)c(C(=O)O)cn3C)C2`, the MIC in experiment [4] is more than 25 µg/mL; in [5] it was 6.25 µg/mL (≈ 17.4 µM); in experiment [7], 6.25 µg/mL (≈ 17.4 µM); in experiment [8] it was 6.25 µg/mL (≈ 17.4 µM); in [9], 6.25 µg/mL (≈ 17.4 µM); in [10], 1.56 µg/mL (≈ 4.34 µM). In addition, the minimum concentration inducing gyrase-mediated DNA cleavage in experiment [6] was 6.25 µg/mL.
On to `CN1C[C@@H]2C[C@H]1CN2c1cc2c(cc1F)c(=O)c(C(=O)O)cn2-c1ccc(F)cc1F`, for which the MIC in experiment [1] came to 0.005 µg/mL (≈ 0.0116 µM); in [2], 0.78 µg/mL (≈ 1.82 µM); in experiment [3], 0.78 µg/mL (≈ 1.82 µM); in experiment [4], 1.56 µg/mL (≈ 3.63 µM); in experiment [5] it was 0.1 µg/mL (≈ 0.233 µM); in [7] it was 0.05 µg/mL (≈ 0.116 µM). In addition, the MIC in experiment [8] was 0.01 µg/mL (≈ 0.0233 µM); in experiment [9] it was 0.2 µg/mL (≈ 0.466 µM); in [10], 0.1 µg/mL (≈ 0.233 µM); in experiment [11], more than 3.13 µg/mL; in experiment [12], 0.2 µg/mL (≈ 0.466 µM). In addition, the minimum concentration inducing gyrase-mediated DNA cleavage in experiment [6] came to 0.78 µg/mL.
Consider `O=C(O)c1cn(C2CC2)c2c(F)c(N3CCN4CCC3CC4)c(F)cc2c1=O`, for which the MIC was determined as 0.01 µg/mL (≈ 0.0257 µM) in experiment [1]; 0.39 µg/mL (≈ 1 µM) in experiment [2]; 0.1 µg/mL (≈ 0.257 µM) in [3]; 0.39 µg/mL (≈ 1 µM) in experiment [4]; 0.01 µg/mL (≈ 0.0257 µM) in experiment [5]; 0.01 µg/mL (≈ 0.0257 µM) in experiment [7]. In addition, the MIC in experiment [8] turned out to be 0.002 µg/mL (≈ 0.00514 µM); in [9] it was 0.01 µg/mL (≈ 0.0257 µM); in experiment [10], 0.05 µg/mL (≈ 0.128 µM); in experiment [11], 0.78 µg/mL (≈ 2 µM); in experiment [12] it was 0.1 µg/mL (≈ 0.257 µM). Besides, the minimum concentration inducing gyrase-mediated DNA cleavage in experiment [6] turned out to be 0.39 µg/mL.
